Statin myotox sup = suppression of simvastatin myotoxicity | C2C12 myotubes + simvastatin, ATP luminescence, 48 h; scaled: DMSO 0, geranylgeraniol control 100 | rescue of ATP level, % at 7.49 µM | hit rate 0.78% among 330,000 | AID 602340;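 active means mean ATP rescue above about 67%, or every replicate alone reaching that limit, limit read from the data, passing the limit was not always enough; inconclusive means no clear call, values can overlap the other calls; inactive means mean under the limit and some replicate under it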;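 further: myotubes were challenged with 10 µM simvastatin during compound exposure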
SIRT5 block = inhibitors of human sirtuin-5 desuccinylase; Q9NXA8; Purified SirT5, succinyl-peptide AMC, trypsin-coupled fluorescence; inhibition, % at 15 µM; hit rate 1.1% among 330,000; AID 652115; in the data active means inhibition above about 15%; inconclusive means no clear call, values can overlap the other calls
Target sequence (Q9NXA8 whole entry, looked up): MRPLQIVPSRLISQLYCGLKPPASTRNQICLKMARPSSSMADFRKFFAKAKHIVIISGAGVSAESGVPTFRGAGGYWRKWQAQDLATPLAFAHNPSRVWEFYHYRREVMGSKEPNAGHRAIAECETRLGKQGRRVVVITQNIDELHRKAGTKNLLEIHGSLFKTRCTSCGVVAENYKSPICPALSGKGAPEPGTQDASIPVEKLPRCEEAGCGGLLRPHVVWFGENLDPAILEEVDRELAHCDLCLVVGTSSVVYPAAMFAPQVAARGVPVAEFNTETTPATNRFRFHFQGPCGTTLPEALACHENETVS
Cneo AK release = causes C. neoformans cell lysis | lysis activity, % at 15 µM | adenylate kinase release luminescence, 4 h; normalised: neutral wells 0, clomiphene wells 100 | hit rate 0.2% among 360,000;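 active means mean lysis activity across replicates of at least 80%, whatever share of replicates individually reach that level; inactive means mean lysis activity below 80%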
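Material – Cryptococcus neoformans yeast cells · Quantity – 5 × 10^6 yeast cells/mL · Buffer or medium – YPD medium · Compound – single dose · Timing – 4 h static compound exposure, 37 °C, read 1 h post-reagent · Signal – adenylate kinase release luminescence · Read-out basis – lysis from increased AK signal · Benchmarks – Clomiphene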
S100A4 MyoIIA = inhibitors of human S100A4 binding to myosin IIA peptide; P26447; S100A4/TAMRA-MyoIIA peptide fluorescence polarization; inhibition, % at 10.7 µM; hit rate 0.14% among 360,000;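 active means mean inhibition of at least 70% across replicates, with every replicate also reaching that level; inconclusive means mean inhibition reaches 70% but some replicates fall short; inactive means mean inhibition below 70%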
Target sequence (P26447 whole entry, looked up): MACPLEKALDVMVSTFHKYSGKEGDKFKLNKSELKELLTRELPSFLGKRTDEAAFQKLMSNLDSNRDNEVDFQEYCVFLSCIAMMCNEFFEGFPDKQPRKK
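Test system: S100A4 monomer protein; Medium: HEPES pH 7.2 with CaCl2, KCl, NaCl, DTT, Triton; Probe or stimulus: TAMRA-labelled myosin IIA heavy-chain peptide probe, 5 nM; Doses: one dose per compound; Times: polarization read 5 min after assay mix addition, stable 5–60 min; Benchmarks: neutral control DMSO, positive control TFP.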
PGC1a acetyl inh = PGC1a acetylation modulation, inhibitor mode; inhibition, % at 15.6 µM; U2OS PGC1a acetylation, AlphaScreen anti-acetyl-lysine; with virally co-expressed GCN5 acetyltransferase; hit rate 0.17% among 350,000;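 active means every replicate shows inhibition of at least 40%; inconclusive means mean inhibition at least 40% but some replicate below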;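 further: 0% = neutral control wells and 100% = positive control wells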
Ecoli rRNA inh = inhibits bacterial ribosomal RNA function over humanized ribosomes. E. coli WT GFP vs humanized-ribosome RFP mutants, fluorescence, 24 h; active compounds read low; DMSO median 0, no signal -100. hit rate 1.6% among 350,000. GFP signal change (wild-type ribosome), % (concentration not given with the values);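 active means significant combined selectivity score with lowered wild-type GFP, culture density cut under 30%, mutant RFP and density less affected; inactive means any of these conditions unmet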
* hit, by the source's call; ? = inconclusive; · = no result given; + = active, no number. Rows were chosen to be rich in hits. Some 3% of all compounds tested hit in one or more screens of this group.

SMILES | Statin myotox sup | SIRT5 block | Cneo AK release | S100A4 MyoIIA | PGC1a acetyl inh | Ecoli rRNA inh
Cc1cccc(C)c1NC(=O)CSc1nnc(C2CCCCC2)o1 | 5.1 | 3.7 | -3.6 | -0.7 | · | 0.7
O=C(NNS(=O)(=O)c1ccc(Cl)cc1)c1cc(-c2ccccc2)nc2ccccc12 | · | -1.8 | 4.5 | 36.3 | -3.7 | -30.8*
C[C@H](CO)N1C[C@H](C)[C@H](CN(C)Cc2ccccc2)Oc2ccc(NC(=O)Nc3ccccc3)cc2C1=O | -43.3 | 2.5 | 1.4 | -8.4 | -5.3 | -0.3
COc1cccc2c1C(=O)c1c(O)c3c(c(O)c1C2=O)CC(O)(C(=O)CO)CC3OC1CC(N(C)C)C(O)C(C)O1 (stereo not drawn) | · | 0.3 | · | + | 33.4 | -55.6
Cc1ccc(CS(=O)Cc2ccc(C(=O)NCCCc3ccccc3)o2)cc1 (stereo not drawn) | 33.9 | · | 5.5 | 7.9 | -5.7 | -3.5
Cc1ccccc1CC1(CO)CCCN(Cc2ccccc2Cl)C1 (stereo not drawn) | -0.2 | -7.8 | 3.7 | -6.0 | 6.1 | -27.8*
C[C@H]1CN([C@@H](C)CO)S(=O)(=O)c2ccc(C#CC(C)(C)O)cc2O[C@@H]1CN(C)Cc1ccc(-c2ccccc2)cc1 | -93.4 | 19.6* | 6.2 | -7.2 | 8.2 | -2.5
CCCC(=O)N1CC2(C1)CN(S(=O)(=O)c1ccc(C)cc1)[C@H](CO)c1[nH]c3cc(OC)ccc3c12 | · | 15.1* | · | 4.3 | -7.8 | -3.5
CC1CCN(S(=O)(=O)c2ccc(Oc3ccc([N+](=O)[O-])cc3)cc2)CC1 | · | · | · | · | 53.9* | ·
Cc1ncc(CSc2nnnn2-c2ccccc2)c(N)n1 | 2.4 | -2.5 | 3.8 | -14.4 | -5.2 | -21.0*
CCOC(=O)c1cccc(NC(=O)CCc2ccccc2)c1 | 0.3 | -1.8 | 0.8 | 2.5 | -11.5 | -19.4
COc1ccc(O)c(C(=O)c2cc(C#N)c(=O)n(CC3CCCO3)c2)c1 (stereo not drawn) | · | · | -0.8 | · | -2.7 | ·
O=C(c1ccc2c(c1)OCO2)N1CC(=O)N2[C@H](CO)[C@H](c3ccc(C#CCC4CCCC4)cc3)[C@@H]2C1 | · | 25.7* | · | 4.5 | -6.6 | 3.4
Cc1ccccc1C(=O)Nc1ccc(C(=O)N/N=C/c2ccc(O)cc2)cc1 | 18.7 | -0.2 | -3.2 | 0.1 | · | 1.2
COc1ccc(S(=O)(=O)Nc2ccc3c(c2)CC(=O)N([C@@H](C)CO)C[C@@H](C)[C@@H](CN(C)Cc2ccc(C(F)(F)F)cc2)O3)cc1 | 22.8 | 5.3 | 2.3 | 3.9 | -4.5 | -4.2
C[C@H](CO)N1C[C@H](C)[C@H](CN(C)C(=O)c2cnccn2)Oc2ncc(-c3cccc(C#N)c3)cc2C1=O | 5.0 | 5.7 | -7.4 | 6.0 | 4.9 | 5.1
COc1ccccc1-c1cc(C(F)(F)F)nc(S(=O)(=O)CCCC(=O)N2CCCCC2C)n1 (stereo not drawn) | 84.0* | · | -0.4 | · | 20.7 | ·
CCOc1ccc(-c2nc(CSCC(=O)NCCCN3CCCC3=O)c(C)o2)cc1 | 2.5 | 2.1 | 10.5 | 3.8 | -11.7 | 9.4
COc1ccc(-c2csc3nc[nH]c(=O)c23)cc1 | · | 22.8* | · | 18.2 | 7.8 | -7.7
COc1ccc(CN2C[C@H](O)COC[C@H]3O[C@@H](CC(=O)N4CCc5ccccc5C4)CC[C@@H]32)cc1 | 25.2 | -1.7 | -9.3 | 4.8 | 5.6 | -2.2
O=C(NC1CCCCC1)[C@@H]1[C@@H](CO)[C@@H]2Cn3c(cccc3=O)[C@@H]2N1CC1CCCC1 | · | 21.5* | · | 4.9 | 2.8 | -6.5
O=C(/C=C/c1ccc([N+](=O)[O-])cc1)Nc1cccc(S(=O)(=O)NC2=NCCCCC2)c1 | · | · | · | -0.4 | · | -9.4*
O=C1C=C(NCc2ccc(Cl)c(Cl)c2)C2(CCCCC2)O1 | 142.3* | · | -3.3 | · | -0.6 | ·
C[C@@H]1CN([C@H](C)CO)C(=O)c2cc(N(C)C)ccc2O[C@H]1CN(C)S(=O)(=O)c1ccccc1 | -38.1 | 32.5* | -2.0 | -5.0 | 12.1 | -0.4
COCCNC(=O)C(c1ccc(C)o1)N(Cc1ccc(OC)cc1)C(=O)Cn1nnc2ccccc21 (stereo not drawn) | 103.8* | · | 2.0 | · | -5.9 | ·
SMILES | Statin myotox sup | SIRT5 block | Cneo AK release | S100A4 MyoIIA | PGC1a acetyl inh | Ecoli rRNA inh
CC(C)NC(=O)N(C)C[C@@H]1OCCCC[C@H](C)Oc2ccc(NS(=O)(=O)c3ccccc3)cc2C(=O)N([C@H](C)CO)C[C@@H]1C | · | -1.0 | 0.3 | -6.8 | 5.5 | -2.3
COc1ccc(OC)c(S(=O)(=O)NCC2CCCO2)c1 (stereo not drawn) | 7.5 | · | 4.6 | · | -0.3 | ·
c1ccc2[nH]c(CSc3nnc(-c4ccncc4)o3)nc2c1 | 85.0* | · | -8.7 | · | -2.9 | ·
COCC(=O)N1[C@H](CO)[C@H](c2ccccc2)C12CN(C(=O)Cc1ccccn1)C2 | · | 1.4 | · | 10.8 | 11.3 | 11.4
CC(=O)Nc1nc(NC(=O)C(Cl)(Cl)Cl)n(-c2ccccc2)n1 | -1.4 | -0.1 | · | -0.8 | · | -22.7*
COc1ccc(S(=O)(=O)Nc2ccc3c(c2)C(=O)N([C@@H](C)CO)C[C@H](C)[C@H](CN(C)C(=O)CCC(F)(F)F)OCCCC[C@@H](C)O3)cc1 | · | 1.2 | 1.5 | -25.6 | -10.0 | 1.0
O=C(Nc1nc(-c2ccccc2)cs1)c1cccs1 | -26.2 | · | -6.7 | · | -9.4 | ·
C[C@@H]1CN([C@H](C)CO)C(=O)CCCn2nncc2CO[C@H]1CN(C)Cc1ccc(Cl)c(Cl)c1 | 10.7 | 7.7 | 0.2 | 3.6 | 5.4 | 4.4
Cc1noc(C)c1NC(=O)Nc1ccc2c(c1)C(=O)N([C@H](C)CO)C[C@H](C)[C@@H](CN(C)C(=O)Nc1ccc(F)cc1)OCCCC[C@H](C)O2 | -6.9 | -1.1 | -2.7 | 0.9 | 8.2 | -1.2
Cc1ccc(C)c(NC(=O)CSc2n[nH]c(-c3ccncc3)n2)c1 | 11.0 | · | 1.6 | · | -18.5 | ·
COc1cccc(CNc2ccc3c(c2)ncn3C(C)C)c1OC | 8.6 | -1.3 | -3.5 | 14.6 | 5.0 | -21.0*
Cn1cnc(S(=O)(=O)N[C@H]2CC[C@@H](CC(=O)Nc3ccccc3)O[C@@H]2CO)c1 | 4.0 | 34.4* | -5.7 | -8.0 | -2.6 | 2.9
Cc1cc(=O)[nH]c2c1c(C)nn2-c1ccccc1 | 2.3 | · | 2.1 | · | -5.8 | ·
COc1cccc(OCCSc2nnc3sc4ccccc4n23)c1 | 4.7 | · | -3.5 | · | 5.0 | ·
COc1ccc(CN(C)C[C@H]2OCCCC[C@@H](C)Oc3ccc(NC(=O)Nc4ccc(F)cc4)cc3C(=O)N([C@@H](C)CO)C[C@@H]2C)cc1 | -518.8 | 99.8* | 4.2 | 8.0 | -3.8 | -40.5
C/C=C/c1ccc2c(c1)O[C@@H](CN(C)Cc1ccccc1)[C@@H](C)CN([C@H](C)CO)S2(=O)=O | -20.5 | 3.4 | 3.8 | 0.8 | -10.8 | -22.7
O=C1CC(N2CCOCC2)C(=O)N1Cc1ccc(N2CCCC2=O)cc1 (stereo not drawn) | 2.6 | · | -1.5 | · | -2.1 | ·
COc1cccc(/C=C2\CCc3ccccc3C2=O)c1 | -1.1 | -1.4 | -3.8 | -6.7 | · | -19.9
